# Sampled rows, rich in hits. Any-hit rate of the full collection: about 1.4%.
# DDE Tn6 FP inh: disrupts Tn6 cyclic peptide binding to fibrin D-Dimer-E complex. 370,000 tested, 0.21% active. Fibrin DD(E) TRITC-Tn6 fluorescence polarization displacement. P02675. inhibition, % at 8.3 µM;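 active = inhibition above a per-campaign cutoff: mean of compounds within control limits plus 3 SD, cut at about 15% in these data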
# Cardio protect: protects H9c2 cardiomyocytes from peroxide injury; H2O2 injury protection, ATPLite, 2 h; protection from H2O2 cell death, % at 20 µM; 360,000 tested, 0.63% active;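 active = compounds giving at least 50% protection of heart cells from peroxide-induced death in the single-dose screen, raw or plate-pattern-corrected value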
# DAGLB inh: diacylglycerol lipase beta (human) inhibition | Q8NCG7 | HEK293T DAGLB membrane lysate, EnzChek fluorogenic substrate | inhibition, % at 5.17 µM | 340,000 tested, 0.059% active; in the data active = inhibition above about 34%
# Target sequence (Q8NCG7 whole entry, looked up): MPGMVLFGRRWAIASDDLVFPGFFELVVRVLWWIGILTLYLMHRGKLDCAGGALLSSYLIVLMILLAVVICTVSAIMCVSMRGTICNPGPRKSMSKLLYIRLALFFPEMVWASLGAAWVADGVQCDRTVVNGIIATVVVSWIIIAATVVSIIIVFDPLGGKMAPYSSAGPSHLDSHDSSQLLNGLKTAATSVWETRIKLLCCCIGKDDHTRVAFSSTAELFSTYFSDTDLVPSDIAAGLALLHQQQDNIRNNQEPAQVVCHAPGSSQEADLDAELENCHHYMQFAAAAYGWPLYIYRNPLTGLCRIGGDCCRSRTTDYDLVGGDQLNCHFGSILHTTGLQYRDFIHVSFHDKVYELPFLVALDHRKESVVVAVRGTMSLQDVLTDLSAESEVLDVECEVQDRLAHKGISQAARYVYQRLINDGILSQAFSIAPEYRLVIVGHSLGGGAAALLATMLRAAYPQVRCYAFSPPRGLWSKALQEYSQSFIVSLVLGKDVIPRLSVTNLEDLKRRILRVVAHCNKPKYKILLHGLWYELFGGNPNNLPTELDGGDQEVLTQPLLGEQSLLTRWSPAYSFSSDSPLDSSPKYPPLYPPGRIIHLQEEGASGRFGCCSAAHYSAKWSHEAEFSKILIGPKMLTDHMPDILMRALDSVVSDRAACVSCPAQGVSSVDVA
# MT1-MMP act inh: blocks activation of human MT1-MMP | GFP/RFP ratio change, % at 20 µM | 360,000 tested, 0.061% active | AID 651647 | HT1080 RFP-PRO-GFP cells, GFP/RFP ratio fluorescence, overnight; percent of plate control window, DMSO zero;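 active = GFP/RFP ratio change of at least 30% with cell ATP level not reduced by more than half and red fluorescence within 50% of control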
#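 Assay system – RFP-PRO-GFP reporter HT1080 cells · Compound dosing – single dose of 20 µM compound, 1% DMSO final · Incubation – overnight compound exposure at 37 °C · Measure – GFP/RFP fluorescence ratio · Benchmarks – DMSO wells and RFP-L50D-GFP cells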
# DDE Tn7 FP inh: inhibitors of Tn7 peptide binding to human fibrin DD(E); P02675; FP displacement of FITC-Tn7 peptide from fibrin DD(E); 0% = median of compound wells per plate; inhibition, % at 8.3 µM; 370,000 tested, 0.13% active; AID 720508;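 active = inhibition above the mean of compounds falling within the control limits plus 3 SD of them, cut at about 14% in these data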
#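 Assay system: Human clot-derived fibrin DD(E) complex | Buffer or medium: Tris/NaCl/CaCl2 buffer, pH 7.8 | Repeats: One replicate per compound | Benchmarks: Aha-Tn7 high control | Measure: % inhibition scaled between sample-field median and high-control FP | Schedule: 10 min plus 3 h, room temperature | Signal: Fluorescence polarization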
# H9c2 TAG inh: inhibitors of triacylglycerol accumulation | inhibition, % at 12.5 µM | H9c2 cells, Nile Red lipid (TAG) fluorescence; cells loaded with 200 µM oleic acid | 230,000 tested, 0.66% active;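 active = pattern-corrected inhibition of lipid staining of at least 50% with the nuclear-stain viability signal not falling by more than 50%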
# DDE Tn7 confirm: DD(E)-Tn7 binding inhibition, FP confirmation. inhibition, % at 8.3 µM. AID 720628. FP displacement of TRITC-Tn7 peptide from DD(E); 0% set at plate's compound-well median. 460 tested, 5% active. shares compounds with DDE Tn7 FP inh;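 active = inhibition above the campaign cutoff, the mean of compounds within control limits plus 3 SD, cut at about 14% in these data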;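 also: displacers lower polarization since freed probe rises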
# DDE Tn7 FP ctr: DD(E)-Tn7 binding inhibition, counter-screen. shares compounds with DDE Tn7 FP inh. fibrin DD(E), TRITC-Tn7 probe displacement, fluorescence polarization. inhibition, % at 8.3 µM. 460 tested, 3% active. AID 720633;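 active = inhibition above the cutoff, the mean of compounds lying between the control bounds plus 3 SD of those compounds, cut at about 17% in these data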
# Numbers stand for hits; n = inactive; x = not tested or not shown.
SMILES,DDE Tn6 FP inh,Cardio protect,DAGLB inh,MT1-MMP act inh,DDE Tn7 FP inh,H9c2 TAG inh,DDE Tn7 confirm,DDE Tn7 FP ctr
C=CCC12C=C(OC)C(=O)C(C1=O)C(c1ccc(OC)cc1)C2C (centres undefined),n,x,x,x,n,x,x,x
NC(=O)C(CCc1nc2ccccc2[nH]1)NS(=O)(=O)c1ccccc1 (centres undefined),n,n,n,n,15,n,n,n
COC(=O)C[C@@H]1CC[C@@H]2[C@@H](COc3ccc(NC(C)=O)cc3C(=O)N2C)O1,n,x,x,x,n,x,x,x
CC(C)c1nnc(N2C(=O)C(O)=C(C(=O)c3cccs3)C2c2ccccc2)s1 (centres undefined),n,n,n,n,30,n,n,n
CCc1nc2ccc(C(=O)NCCc3ccccc3OC)cc2nc1CC,n,n,n,n,14,x,n,n
CCOC(=O)C1(Cc2cccc(F)c2)CCN(Cc2ccon2)CC1,n,n,x,n,14,x,n,n
Cc1ccc(C(C(=O)NCC2CCCO2)N(Cc2ccccc2F)C(=O)Cn2nnc(-c3cccs3)n2)cc1 (centres undefined),n,n,n,n,19,n,n,n
O=C(NC1CCCC1)C(c1ccncc1)N(CC1CCCO1)C(=O)Cn1nnc(-c2cccs2)n1 (centres undefined),n,n,n,n,n,n,x,x
Cc1cc(C(=O)COC(=O)c2cccnc2Cl)c(C)n1C,n,n,n,n,n,n,x,x
O=c1[nH]cnc2c1c(-c1ccccc1)cn2-c1ccccc1,n,n,n,n,17,x,n,n
CN(C)c1ccc(/C=N/NC(=O)c2ccc(CN3CCOCC3)cc2)cc1Br,n,n,x,n,14,x,n,n
CCc1ccc2nc3nc(C)cc(C)c3c(N)c2c1,n,n,n,n,n,x,x,x
COC(=O)[C@@]12C[C@@H](CC(=O)NCCc3ccccc3OC)C(=O)N(Cc3ccccc3)C1=CCC(C)(C)C2,n,x,x,n,n,x,x,x
CCOC(=O)C(Cc1ccccc1)P(=O)(OCC)OCC (centres undefined),n,x,x,x,n,x,x,x
O=C(O)CCC(=O)Nc1cccc(-c2nnc(-c3ccccc3)o2)c1,n,n,n,n,n,x,x,x
COc1ccc2[nH]c(C(=O)N/N=C/c3ccccc3OC)cc2c1,n,n,n,n,n,x,x,x
COc1ccc(/C=N/c2c(-c3ccco3)nc3ccccn23)cc1OC,n,n,n,n,15,n,n,n
Cc1ccccc1NC(=O)COc1coc(CN2CCCc3ccccc32)cc1=O,n,n,n,n,15,n,n,n
CCOc1ccc(C(C)=O)cc1CSc1nnc(-c2ccoc2C)n1N,n,n,n,n,16,n,n,n
CC(C)C1C(C#N)=C(N)SC(N)=C1C#N,n,n,n,n,14,x,n,n
Cc1cccc(C2CN(C)CCc3c2cc(O)c(O)c3Cl)c1 (centres undefined),n,n,n,n,n,n,x,x
O=C(COC(=O)c1ccc(Cl)cc1)NCC1CCCCC1,n,n,n,n,15,n,n,n
CC1N(C)c2cc(NC(=O)c3ccco3)c(P(=O)(Nc3ccc([N+](=O)[O-])cc3)N3CCOCC3)cc2C1(C)C (centres undefined),n,n,n,n,n,n,x,x
C=CC(=O)Nc1cccc(Oc2nc(Nc3ccc(N4CCN(C)CC4)cc3OC)ncc2Cl)c1,n,x,x,x,n,x,x,x
COc1cccc(C(=O)NNC(=O)c2ccc3ccccc3c2O)c1,n,n,n,n,n,n,x,x
SMILES,DDE Tn6 FP inh,Cardio protect,DAGLB inh,MT1-MMP act inh,DDE Tn7 FP inh,H9c2 TAG inh,DDE Tn7 confirm,DDE Tn7 FP ctr
COc1ccc(CNC(=O)C(OC(=O)c2ccco2)c2ccccc2F)cc1 (centres undefined),n,n,n,n,14,x,n,n
COc1cc(C2c3cc4c(cc3OC(NCc3ccccc3)C2C)OCO4)cc(OC)c1OC (centres undefined),n,n,n,n,14,n,n,n
CCCNC(=O)C[C@H]1CC[C@H]2[C@@H](COc3ccc(NC(=O)Nc4ccc(C#N)cc4)cc3C(=O)N2C)O1,n,x,x,x,n,x,x,x
O=c1[nH]c(-[n+]2ccc3ccccc3c2)c(/C=N/N=C(\[O-])c2ccccc2)s1,n,n,n,n,17,x,n,n
COc1ccc(N2C(=O)CSC2c2cccc(OC)c2OC)cc1 (centres undefined),n,n,n,n,14,x,n,n
O=C(c1ccccc1)c1ccc2c(c1)OCCOCCOCCOCCO2,n,n,n,n,14,n,n,n
C=C(C)C1CC=C(C)/C(=N/NC(=O)c2ccc(NC(=O)CCC)cc2)C1 (centres undefined),n,n,n,n,14,x,n,n
NC(=O)C1=CN([C@@H]2O[C@H](COP(=O)(O)OP(=O)(O)OC[C@H]3O[C@@H](n4cnc5c(N)ncnc54)[C@H](O)[C@@H]3O)[C@@H](O)[C@H]2O)C=CC1,n,x,x,x,n,x,x,x
COC(=O)[C@]12C[C@H](CC(=O)N3CCSCC3)C(=O)N(Cc3cccc4ccccc34)C1=C[C@H](C(C)C)O[C@@H]2C1CC1,n,x,x,x,n,x,x,x
CCc1ccc(CNC(=O)c2cc3c(C)nc4ccccc4c3o2)cc1,n,n,n,n,14,n,n,n
CCOC(=O)Cn1nc(-c2ccc(F)cc2)oc1=O,n,n,n,n,14,x,n,n
CCOC(=O)c1cccc(NC(=O)CN(C)S(=O)(=O)c2ccc(F)cc2)c1,n,x,x,x,n,x,x,x
C#CCn1cc(/C=N/NC(=O)COc2cccc3cccnc23)c2ccccc21,n,n,n,n,14,x,n,n
COc1ccccc1-c1cc(N)n(S(=O)(=O)c2ccc(F)c(C)c2)n1,n,n,n,n,14,n,n,n
NNC(=O)c1[nH]c2ccc([N+](=O)[O-])cc2c1-c1ccccc1,n,n,n,n,n,x,x,x
O=C(NC1CCN(S(=O)(=O)c2ccc(Cl)cc2)CC1)C1CCCCC1,n,n,n,n,14,x,n,n
Cn1nnnc1Sc1ncnc2scc(-c3ccc(F)cc3)c12,n,n,n,n,n,n,x,x
CCN(CC)C(=O)CC[C@H]1CC[C@]2(CCCN(Cc3cccc4ccccc34)C2)O1,n,x,x,x,n,x,x,x
c1ccc(CNc2ccccn2)cc1,n,n,n,n,n,x,x,x
CCC(CC)C(=O)c1c[nH]c(C(=O)NCc2ccccc2)c1,n,n,n,n,14,x,n,n
COc1cc(/C=N/NC(=O)c2nc(-c3ccccc3)n(-c3ccccc3)n2)ccc1O,n,n,n,n,n,x,x,x
O=C(c1cccs1)N1CCC(Cc2ccccc2)CC1,n,n,n,n,14,n,n,n
CC(=O)c1ccc(NC(=O)c2cccs2)cc1,n,n,n,n,n,x,x,x
COc1ccc2c(c1)CN1C(=O)N(Cc3ccccc3)S(=O)(=O)CC21 (centres undefined),n,x,x,x,n,x,x,x
CCC(C)[C@H](NC(=O)N1CCC(C)CC1)C(=O)O (some centres undefined),n,n,n,n,14,n,n,n
